Results from ChEMBL document CHEMBL3808334, “Synthesis and in vitro evaluation of novel triazine analogues as anticancer agents and their interaction studies with bovine serum albumin” (Eur J Med Chem, 2016).

Experiments:
Type in all cases: functional
MCF7 [1] = assay: Growth inhibition of human MCF7 cells assessed as cell growth at 10^-4 M incubated for 48 hrs by sulforhodamine B assay; conditions: MCF7, 48 h, read-out: Activity
K562 [2] = assay: Growth inhibition of human K562 cells incubated for 48 hrs by sulforhodamine B assay; conditions: K562, 48 h
Procedure, shortened: (§1)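 Cells were plated at 5,000–40,000 per well according to doubling time and preincubated 24 h at 37 °C in 5% CO2; time-zero plates were then TCA-fixed. Five concentrations (10-fold or ½-log dilutions, DMSO stock) were incubated 48 h. Cells were TCA-fixed, stained with 0.4% SRB and read at 515 nm. GI50 was taken where [(Ti−Tz)/(C−Tz)]×100 = 50.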

[3] = Growth inhibition of human SW620 cells incubated for 48 hrs by sulforhodamine B assay; conditions: SW-620, 48 h; procedure, shortened: as §1
[4] = Growth inhibition of human SNB19 cells incubated for 48 hrs by sulforhodamine B assay; conditions: SNB-19, 48 h; procedure, shortened: as §1
MCF7 [5] = assay: Growth inhibition of human MCF7 cells incubated for 48 hrs by sulforhodamine B assay; conditions: MCF7, 48 h; procedure, shortened: as §1
MDA-MB-435 = assay: Growth inhibition of human MDA-MB-435 cells assessed as cell growth at 10^-8 M incubated for 48 hrs by sulforhodamine B assay; conditions: MDA-MB-435, 48 h, read-out: Activity
[6] = Growth inhibition of human OVCAR8 cells assessed as cell growth at 10^-8 M incubated for 48 hrs by sulforhodamine B assay; conditions: OVCAR-8, 48 h, read-out: Activity
NCI/ADR-RES = assay: Growth inhibition of human NCI/ADR-RES cells assessed as cell growth at 10^-8 M incubated for 48 hrs by sulforhodamine B assay; conditions: read-out: Activity
[7] = Growth inhibition of human MOLT4 cells assessed as cell growth at 10^-4 M incubated for 48 hrs by sulforhodamine B assay; conditions: MOLT-4, 48 h, read-out: Activity
[8] = Growth inhibition of human HCT116 cells assessed as cell growth at 10^-4 M incubated for 48 hrs by sulforhodamine B assay; conditions: HCT-116, 48 h, read-out: Activity
Procedure, shortened: (§2)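 Cells seeded at 5,000–40,000/well according to doubling time and preincubated 24 h at 37 °C, 5% CO2. Time-zero plates were TCA-fixed. DMSO concentrate was diluted in medium with 50 µg/ml gentamicin to give five concentrations (10-fold or ½ log steps), then exposed 48 h. Cells were TCA-fixed, stained with 0.4% SRB and read at 515 nm. Percent growth was taken against time-zero and control; GI50, TGI and LC50 derived.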

SK-MEL-2 = assay: Growth inhibition of human SK-MEL-2 cells assessed as cell growth at 10^-4 M incubated for 48 hrs by sulforhodamine B assay; conditions: SK-MEL-2, 48 h, read-out: Activity
SK-MEL-28 = assay: Growth inhibition of human SK-MEL-28 cells assessed as cell growth at 10^-4 M incubated for 48 hrs by sulforhodamine B assay; conditions: SK-MEL-28, 48 h, read-out: Activity
A498 [9] = assay: Growth inhibition of human A498 cells assessed as cell growth at 10 uM incubated for 48 hrs by sulforhodamine B assay; conditions: A498, 48 h, read-out: Activity
Procedure, shortened: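 One-dose screen at 10 µM final. Cells are plated at 5,000–40,000 per well according to doubling time and preincubated 24 h at 37 °C, 5% CO₂. Compound (DMSO stock diluted in medium with 50 µg/ml gentamicin) is then added for 48 h. Growth percent is read by sulforhodamine B staining, absorbance at 515 nm.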

A498 [10] = assay: Growth inhibition of human A498 cells assessed as cell growth at 10^-7 M incubated for 48 hrs by sulforhodamine B assay; conditions: A498, 48 h, read-out: Activity
Procedure, shortened: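 Five-dose assay: five concentrations from 10-fold or ½-log serial dilutions. Cells are plated at 5,000–40,000 per well according to doubling time, grown 24 h, then exposed 48 h at 37 °C, 5% CO₂. Fixed with cold 50% TCA (final addition) for 60 min at 4 °C and stained with 0.4% SRB in 1% acetic acid. Bound dye is solubilized in 10 mM Tris base and read at 515 nm. GI₅₀ is where [(Ti−Tz)/(C−Tz)]×100 = 50, with a time-zero plate as Tz.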

SR = assay: Growth inhibition of human SR cells assessed as cell growth at 10^-6 M incubated for 48 hrs by sulforhodamine B assay; conditions: read-out: Activity
[11] = Growth inhibition of human HCT116 cells assessed as cell growth at 10^-8 M incubated for 48 hrs by sulforhodamine B assay; conditions: HCT-116, 48 h, read-out: Activity; procedure, shortened: as §2
[12] = Growth inhibition of human OVCAR4 cells assessed as cell growth at 10^-6 M incubated for 48 hrs by sulforhodamine B assay; conditions: OVCAR-4, 48 h, read-out: Activity
MDA-MB-468 = assay: Growth inhibition of human MDA-MB-468 cells assessed as cell growth at 10^-6 M incubated for 48 hrs by sulforhodamine B assay; conditions: MDA-MB-468, 48 h, read-out: Activity
[13] = Growth inhibition of human COLO205 cells assessed as cell growth at 10^-5 M incubated for 48 hrs by sulforhodamine B assay; conditions: COLO 205, 48 h, read-out: Activity; procedure, shortened: as §2
K562 [14] = assay: Growth inhibition of human K562 cells assessed as cell growth at 10 uM incubated for 48 hrs by sulforhodamine B assay; conditions: K562, 48 h, read-out: Activity
NCI-H23 = assay: Growth inhibition of human NCI-H23 cells assessed as cell growth at 10 uM incubated for 48 hrs by sulforhodamine B assay; conditions: NCI-H23, 48 h, read-out: Activity
[15] = Growth inhibition of human HCC2998 cells assessed as cell growth at 10 uM incubated for 48 hrs by sulforhodamine B assay; conditions: HCC 2998, 48 h, read-out: Activity
Procedure, shortened: (§3)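 Primary screen at one dose (10 µM) across 60 human cancer cell lines. Readout was growth percent relative to untreated control and time-zero.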

[16] = Growth inhibition of human HCT116 cells assessed as cell growth at 10 uM incubated for 48 hrs by sulforhodamine B assay; conditions: HCT-116, 48 h, read-out: Activity; procedure, shortened: as §3
[17] = Growth inhibition of human leukemia cells incubated for 48 hrs by sulforhodamine B assay; conditions: Leukemia cell; for CC50: read-out: LC50 (the source's name)
[18] = read-out: LC50 (the source's name)
[19] = read-out: pLC50 (the source's name) (converted)

## c1ccc(-c2nc(Nc3ccc(-c4nc5ccccc5[nH]4)cc3)nc(N3CCOCC3)n2)cc1
MCF7 [1]
  growth at 100 µM: -52%
K562 [2]; read-out: GI50
  GI50: 295 nM
K562 [2]; [18]
  CC50: 8310 nM
K562 [2]; read-out: TGI
  TGI: 959 nM
K562 [2]; read-out: pGI50 (converted)
  GI50: 295 nM
K562 [2]; [19]
  CC50: 8320 nM
K562 [2]; read-out: pTGI (converted)
  TGI: 955 nM
[3]; read-out: GI50
  GI50: 627 nM
[3]; [18]
  CC50: 5820 nM
[3]; read-out: TGI
  TGI: 2170 nM
[3]; read-out: pGI50 (converted)
  GI50: 631 nM
[3]; [19]
  CC50: 5750 nM
[3]; read-out: pTGI (converted)
  TGI: 2190 nM
[4]; read-out: GI50
  GI50: 1960 nM
[4]; read-out: TGI
  TGI: 4320 nM
[4]; read-out: pGI50 (converted)
  GI50: 1950 nM
[4]; read-out: pTGI (converted)
  TGI: 4370 nM
MCF7 [5]; read-out: GI50
  GI50: 877 nM
MCF7 [5]; [18]
  CC50: 8560 nM
MCF7 [5]; read-out: TGI
  TGI: 2850 nM
MCF7 [5]; read-out: pGI50 (converted)
  GI50: 871 nM
MCF7 [5]; [19]
  CC50: 8510 nM
MCF7 [5]; read-out: pTGI (converted)
  TGI: 2820 nM
MDA-MB-435
  growth at 0.01 µM: 98%
[6]
  growth at 0.01 µM: 101%
NCI/ADR-RES
  growth at 0.01 µM: 95%
[7]
  growth at 100 µM: -52%
[8]
  growth at 100 µM: -69%
SK-MEL-2
  growth at 100 µM: -83%
SK-MEL-28
  growth at 100 µM: -72%
A498 [9]
  growth at 10 µM: -83.4%
A498 [10]
  growth at 0.1 µM: 84%
SR
  growth at 1 µM: -20%
[11]
  growth at 0.01 µM: 99%
[12]
  growth at 1 µM: 93%
MDA-MB-468
  growth at 1 µM: 102%
[13]
  growth at 10 µM: -73%
K562 [14]
  growth at 10 µM: -30.1%
NCI-H23
  growth at 10 µM: -59%
[15]
  growth at 10 µM: -80.7%
[16]
  growth at 10 µM: -81.5%
[17]
  GI50: 570 nM
  TGI: 2170 nM
  CC50: 16300 nM

## Clc1ccc(-c2nc(Nc3ccc(-c4nc5ccccc5[nH]4)cc3)nc(N3CCOCC3)n2)cc1
MCF7 [1]
  growth at 100 µM: -17%
K562 [2]; read-out: GI50
  GI50: 186 nM
K562 [2]; read-out: TGI
  TGI: 391 nM
K562 [2]; read-out: pGI50 (converted)
  GI50: 186 nM
K562 [2]; read-out: pTGI (converted)
  TGI: 389 nM
[3]; read-out: GI50
  GI50: 186 nM
[3]; [18]
  CC50: 742 nM
[3]; read-out: TGI
  TGI: 372 nM
[3]; read-out: pGI50 (converted)
  GI50: 186 nM
[3]; [19]
  CC50: 741 nM
[3]; read-out: pTGI (converted)
  TGI: 372 nM
[4]; read-out: GI50
  GI50: 379 nM
[4]; read-out: pGI50 (converted)
  GI50: 380 nM
MCF7 [5]; read-out: GI50
  GI50: 194 nM
MCF7 [5]; read-out: TGI
  TGI: 490 nM
MCF7 [5]; read-out: pGI50 (converted)
  GI50: 195 nM
MCF7 [5]; read-out: pTGI (converted)
  TGI: 490 nM
MDA-MB-435
  growth at 0.01 µM: 100%
[6]
  growth at 0.01 µM: 104%
NCI/ADR-RES
  growth at 0.01 µM: 98%
[7]
  growth at 100 µM: -41%
[8]
  growth at 100 µM: -34%
SK-MEL-2
  growth at 100 µM: -40%
SK-MEL-28
  growth at 100 µM: -24%
A498 [9]
  growth at 10 µM: -81.5%
A498 [10]
  growth at 0.1 µM: 82%
SR
  growth at 1 µM: -19%
[11]
  growth at 0.01 µM: 99%
[12]
  growth at 1 µM: 52%
MDA-MB-468
  growth at 1 µM: 25%
[13]
  growth at 10 µM: -71%
K562 [14]
  growth at 10 µM: -100%
NCI-H23
  growth at 10 µM: -83.4%
[15]
  growth at 10 µM: -89.9%
[16]
  growth at 10 µM: -85.5%
[17]
  GI50: 190 nM
  TGI: 580 nM
  CC50: > 100000 nM
